# Laboratory results taken from ChEMBL document CHEMBL4732051, “The discovery of potent small molecule activators of human STING” (Eur J Med Chem, 2021).
# Active and inactive are the calls of the source. No cut-off for these calls is given here.
# What was measured:
# [1] = system: Stimulator of interferon genes protein (Homo sapiens), Q86WV6 [UNDEFINED MUTATION]; experiment: Activation of human STING R232 in human dendritic cells assessed as induction of CD83 measured by qt-PCR analysis; format: cell-based; details: Dendritic cell, filed as activator
# Stimulator of interferon genes protein (Homo sapiens), Q86WV6 [UNDEFINED MUTATION], sequence (Q86WV6 whole entry, looked up, stated change not applied): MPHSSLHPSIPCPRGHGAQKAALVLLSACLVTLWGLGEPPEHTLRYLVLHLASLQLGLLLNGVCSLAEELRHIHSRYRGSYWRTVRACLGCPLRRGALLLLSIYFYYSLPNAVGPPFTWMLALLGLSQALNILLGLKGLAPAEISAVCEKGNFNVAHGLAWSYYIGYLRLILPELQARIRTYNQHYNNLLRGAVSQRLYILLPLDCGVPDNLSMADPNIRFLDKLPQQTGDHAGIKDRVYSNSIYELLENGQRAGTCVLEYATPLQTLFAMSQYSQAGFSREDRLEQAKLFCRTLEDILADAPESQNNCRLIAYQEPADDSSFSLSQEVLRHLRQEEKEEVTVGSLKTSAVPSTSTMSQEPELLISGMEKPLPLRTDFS
# Procedure, shortened: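 PBMC isolated on Histopaque 1077, ACK-lysed, monocytes purified by MACS. Monocytes at 1 x 10^6 cells/ml in RPMI/10% FBS with 100ng/ml GMCSF and 50ng/ml IL4, 37 °C, 5% CO2, for 24–36 h. Compound added (1% DMSO final) for 6 h. CD86 and CD83 read by qPCR as fold of vehicle-treated cells.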
# [2] = system: HEK293T; experiment: Activation of human STING H232 mutant expressed in HEK293T cells assessed as phosphorylation at (Ser366) at 10 uM incubated for 2 hrs and measured by Western blot analysis; format: cell-based; details: filed as activator
# Procedure, shortened: (§1)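 HEK293T clones stably carrying each human STING variant, picked by blasticidin selection and limiting dilution. 5 x 10^5 cells were exposed to compound at 10μM for 2 h, lysed in RIPA with phosphatase and protease inhibitors, and 10 μg protein run on 10% SDS-PAGE. Immunoblots probed for pSTING (Ser366), pIRF3 (Ser396), total STING, IRF3 and actin, detected by ECL.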
# [3] = system: HEK293T; experiment: Activation of human STING H232 mutant expressed in HEK293T cells assessed as phosphorylation of IRF-3 at (Ser396) at 10 uM incubated for 2 hrs and measured by Western blot analysis; format: cell-based; details: filed as activator; procedure, shortened: as §1
# [4] = target: T1, Stimulator of interferon genes protein (Homo sapiens, UniProt Q86WV6); experiment: Activation of wild-type human STING expressed in HEK293T cells assessed as IRF3 reporter activation measured after 20 hrs by luciferase reporter gene assay; format: cell-based
# T1 sequence (Q86WV6 whole entry): as the sequence (Q86WV6 whole entry, looked up, stated change not applied) above
# [5] = Cmax in BALB/c mouse at 5 mg/kg, iv measured up to 24 hrs by LC-MS/MS analysis; format: ADME, organism-based; parameters: route intravenous, dose 5 mg/kg, time <=24; details: in vivo
# Procedure, shortened: (§2)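 Overnight-fasted mice, n=3 per group, single dose by lateral tail vein (iv) or oral gavage (po). Retro-orbital blood under isoflurane at 2 min–24 h (iv) or 5 min–24 h (po). Plasma spun at 1500 x g, 15 min, 4 °C, stored -80 °C, then analysed by LCMS.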
# [6] = target: Cytochrome P450 2D6 (Homo sapiens, UniProt P10635); experiment: Inhibition of CYP2D6 (unknown origin); format: ADME
# Cytochrome P450 2D6, sequence (P10635 whole entry): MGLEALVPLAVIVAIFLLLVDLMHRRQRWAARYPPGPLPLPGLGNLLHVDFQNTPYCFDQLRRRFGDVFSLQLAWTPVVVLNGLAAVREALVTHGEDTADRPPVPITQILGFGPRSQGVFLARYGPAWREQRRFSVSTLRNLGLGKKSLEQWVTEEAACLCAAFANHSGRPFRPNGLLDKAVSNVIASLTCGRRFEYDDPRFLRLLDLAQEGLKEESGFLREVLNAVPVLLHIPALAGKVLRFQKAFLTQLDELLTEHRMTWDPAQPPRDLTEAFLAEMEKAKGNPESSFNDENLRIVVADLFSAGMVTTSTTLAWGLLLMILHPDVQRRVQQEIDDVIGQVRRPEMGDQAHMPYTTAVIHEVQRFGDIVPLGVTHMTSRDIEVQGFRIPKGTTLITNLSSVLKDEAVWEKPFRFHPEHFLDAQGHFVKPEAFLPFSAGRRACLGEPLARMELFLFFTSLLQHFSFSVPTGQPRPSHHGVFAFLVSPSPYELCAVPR
# [7] = AUC in BALB/c mouse at 10 mg/kg, po measured up to 24 hrs by LC-MS/MS analysis; format: ADME, organism-based; parameters: route oral, dose 10 mg/kg, time <=24; details: in vivo; procedure, shortened: as §2
# [8] = target: T1, Stimulator of interferon genes protein; experiment: Activation of human STING in human PBMC cells assessed as induction of IFNbeta expression at 10 uM incubated upto 24 hrs and measured by qt-PCR analysis; format: cell-based; details: filed as activator, time hrs <=24
# Procedure, shortened: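 2 x 10^5 freshly isolated human PBMC from healthy donors, separated on Histopaque, given a single compound concentration. Harvested early (6 hr) or late (20h). Cytokine mRNA read by qRT-PCR as relative normalized expression (fold) against vehicle-treated cells.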
# [9] = Stability in mouse plasma at 37 degC by LC-MS/MS analysis; format: ADME, cell-free
# Procedure, shortened: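 Compound at 10 μM was incubated in mouse or human plasma at 37°C and its stability assessed.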
# [10] = system: B16-F10; experiment: Cytotoxicity against mouse B16 F10 cells at 5 to 10 uM; format: cell-based; details: b16-f10, 10 µM, dose 5-10 µM
# [11] = AUC in BALB/c mouse at 5 mg/kg, iv measured up to 24 hrs by LC-MS/MS analysis; format: ADME, organism-based; parameters: route intravenous, dose 5 mg/kg, time <=24; details: in vivo; procedure, shortened: as §2
# [12] = Volume of distribution in BALB/c mouse at 5 mg/kg, iv measured up to 24 hrs by LC-MS/MS analysis; format: ADME, organism-based; details: in vivo
# Procedure, shortened: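 Overnight-fasted mice, randomized, n=3 per group, each given a single dose by lateral tail vein (iv) or oral gavage. Blood (50 μl per point, under isoflurane) was taken from the retro-orbital plexus. Sampling was at 2 min–24 h after iv and 5 min–24 h after oral dosing. Plasma was separated at 1500 x g for 15 min at 4 °C, stored at -80 °C, and analysed by LCMS.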
# [13] = target: T1, Stimulator of interferon genes protein; experiment: Activation of human STING expressed in human PBMC cells assessed as phosphorylation of IRF3 at (Ser396) at 10 uM incubated for 2 hrs and measured by Western blot analysis; format: cell-based; details: filed as activator
# Procedure, shortened: (§3)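 Tumor cell lines or human primary cells carrying endogenous STING variants; STING KO cells as control. 10µM for 2 h, then lysed in RIPA with phosphatase and protease inhibitors. 10 μg protein on 10% SDS-PAGE, blotted for pSTING (Ser366), pIRF3 (Ser396), STING, IRF3 and actin, ECL detection.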
# [14] = target: T2, Cytochrome P450 1A2 (Homo sapiens, UniProt P05177); experiment: Inhibition of CYP1A2 (unknown origin); format: ADME
# T2 sequence (P05177 whole entry): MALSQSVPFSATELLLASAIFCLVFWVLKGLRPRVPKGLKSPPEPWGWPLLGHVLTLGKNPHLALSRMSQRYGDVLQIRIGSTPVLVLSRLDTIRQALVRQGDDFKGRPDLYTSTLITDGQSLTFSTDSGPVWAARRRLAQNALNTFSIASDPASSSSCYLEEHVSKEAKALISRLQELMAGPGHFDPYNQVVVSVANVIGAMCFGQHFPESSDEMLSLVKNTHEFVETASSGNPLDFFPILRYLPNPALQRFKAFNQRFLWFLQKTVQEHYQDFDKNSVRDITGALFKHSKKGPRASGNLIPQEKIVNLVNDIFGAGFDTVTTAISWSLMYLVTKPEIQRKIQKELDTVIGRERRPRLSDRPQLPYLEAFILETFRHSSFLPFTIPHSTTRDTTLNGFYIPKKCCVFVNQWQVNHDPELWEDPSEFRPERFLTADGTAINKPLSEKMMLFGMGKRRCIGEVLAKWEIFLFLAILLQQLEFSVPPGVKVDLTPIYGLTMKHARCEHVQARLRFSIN
# [15] = system: Stimulator of interferon genes protein (Homo sapiens), Q86WV6 [UNDEFINED MUTATION]; experiment: Activation of human STING R232 in human MDA-MB-468 cells assessed as phosphorylation of IRF3 at (Ser396) at 10 uM incubated for 2 hrs and measured by Western blot analysis; format: cell-based; details: filed as activator; procedure, shortened: as §3
# [16] = system: Stimulator of interferon genes protein (Homo sapiens), Q86WV6 [R71H,G230A,R293Q]; experiment: Activation of human STING HAQ mutant expressed in HEK293T cells assessed as phosphorylation at (Ser366) at 10 uM incubated for 2 hrs and measured by Western blot analysis; format: cell-based; details: filed as activator; procedure, shortened: as §1
# Stimulator of interferon genes protein (Homo sapiens), Q86WV6 [R71H,G230A,R293Q], sequence (Q86WV6 whole entry R71H/G230A/R293Q): as the sequence (Q86WV6 whole entry, looked up, stated change not applied) above, with R71H, G230A, R293Q counted along it
# [17] = system: Stimulator of interferon genes protein (Homo sapiens), Q86WV6 [UNDEFINED MUTATION]; experiment: Activation of human STING R232 in human MDA-MB-468 cells assessed as phosphorylation at (Ser366) at 10 uM incubated for 2 hrs and measured by Western blot analysis; format: cell-based; details: filed as activator; procedure, shortened: as §3
# [18] = Half life in BALB/c mouse at 5 mg/kg, iv measured up to 24 hrs by LC-MS/MS analysis; format: ADME, organism-based; details: in vivo; procedure, shortened: as §2
# [19] = system: HEK293T; experiment: Induction of STING H232 mutant (unknown origin) expressed in HEK293T cells assessed as increase in luciferase coupled ISG54-ISRE activity incubated for 18 hrs luciferase reporter gene assay; format: cell-based; details: Homo sapiens, filed as activator
compound,measurement,setting,value
CC1(C)C(=O)N(Cc2c(F)cccc2Cl)c2cc(C(=O)NCc3c(F)cc(F)cc3F)ccc21,Activity,[1],Active
same,Activity,[2],Active
same,Activity,[3],Active
same,EC50,[4],0.185 µM
same,Cmax,[5],1.87 µg/mL
same,inhibition (INH),[6],Not Active
same,AUC at 24 h,[7],2.09 µg·h/mL
same,Activity,[8],Active
same,Stabilty,[9],Stable
same,Activity,[10],Non-Toxic
same,AUC at 24 h,[11],1.22 µg·h/mL
same,Vd,[12],2.69 L/kg
same,Activity,[13],Active
same,inhibition (INH),[14],Not Active
same,Activity,[15],Active
same,Activity,[16],Active
same,Activity,[17],Active
same,half-life,[18],1.41 h
same,Activity,[19],Active
